From ChEMBL document CHEMBL4689842, “EUbOPEN Chemogenomics Library wave 1” (2021)
Where “and” joins values, the source holds several entries; their conditions need not be identical. Equal entries are not always repeated.

Test system: U2OS
Experiment: Multiplex assay against U2OS
Type: toxicity, cell-based
Settings: human, 10 µM, compound concentration 10 uM
Method in brief: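 Values for tubulin, mitochondrial-mass and membrane-permeability phenotypes are per cents of cells with healthy nuclei. These cells were identified by CellPathfinder machine-learning gating of live cells that had been stained at seeding with Hoechst33342, BioTracker Green Microtubule Cytoskeleton Dye, MitoTracker Red and Annexin V Alexa Fluor 680 and imaged on a CQ1 microscope at 37°C and 5% CO2 after compound addition. The gating first set Hoechst high-intensity objects apart from normal cells, then split normal cells into healthy, pyknosed or fragmented nuclei, and pyknosed cells into mitotic or apoptotic.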

In the case of `O=C(NCCN1CCOCC1)c1ccc2c(c1)C(=O)c1ccc(Nc3ccc(F)c(NC(=O)c4ccccc4)c3)cc1CC2` [FS-694], the “Population Apoptotic (%)” value (12 h, replicate 1) is reported as 75% and 25%, the “Population Healthy Nuclei (%)” value (12 h, replicate 1) is reported as 83% and 54% and the “Population Membrane Permeable-Phenotype (%)” value (12 h, replicate 1) is reported as 67% and 52%. The “Population Mitochondria Different-Phenotype (%)” value (12 h, replicate 1) was 18% and 50%, the “Population Mitotic Cells (%)” value (12 h, replicate 1) was 25% and 74% and the “Population Normal (%)” value (12 h, replicate 1) was 95% and 53%. The “Population Pyknosed Nuclei (%)” value (12 h, replicate 1) was 8% and 13%, the “Population Tubulin-Different-Phenotype (%)” value (12 h, replicate 1) was 48% and 88% and the “Total Cell Count” value (12 h, replicate 1) was 178 and 187. For the same molecule, the “Population Fragmented Nuclei (%)” value (12 h, replicate 2) was 40% and 27%, the “Population Healthy Nuclei (%)” value (12 h, replicate 2) was 47% and 65% and the “Population Membrane Permeable-Phenotype (%)” value (12 h, replicate 2) was 53% and 54%. For the same molecule, the “Population Mitotic Cells (%)” value (12 h, replicate 2) was 60% and 90%, the “Population Normal (%)” value (12 h, replicate 2) was 47% and 90% and the “Population Pyknosed Nuclei (%)” value (12 h, replicate 2) was 11% and 7%. For the same molecule, the “Total Cell Count” value (12 h, replicate 2) was 150 and 127, the “Population Apoptotic (%)” value (24 h, replicate 1) was 37% and 42% and the “Population Healthy Nuclei (%)” value (24 h, replicate 1) was 48% and 84%. For the same molecule, the “Population Membrane Permeable-Phenotype (%)” value (24 h, replicate 1) was 54% and 41%, the “Population Mitotic Cells (%)” value (24 h, replicate 1) was 62% and 57% and the “Population Normal (%)” value (24 h, replicate 1) was 55% and 95%. The “Population Pyknosed Nuclei (%)” value (24 h, replicate 1) was 23% and 8%, the “Total Cell Count” value (24 h, replicate 1) was 224 and 170 and the “Population Apoptotic (%)” value (24 h, replicate 2) was 50%. For the same molecule, the “Population Fragmented Nuclei (%)” value (24 h, replicate 2) was 45% and 17%, the “Population Healthy Nuclei (%)” value (24 h, replicate 2) was 39% and 76% and the “Population Membrane Permeable-Phenotype (%)” value (24 h, replicate 2) was 62% and 37%. The “Population Mitotic Cells (%)” value (24 h, replicate 2) was 50%, the “Population Normal (%)” value (24 h, replicate 2) was 47% and 91% and the “Population Pyknosed Nuclei (%)” value (24 h, replicate 2) was 14% and 5%. For the same molecule, the “Total Cell Count” value (24 h, replicate 2) was 160 and 131.
